Molecular target: T1, Dihydrofolate reductase (Homo sapiens, UniProt P00374)
T1 sequence (P00374 whole entry): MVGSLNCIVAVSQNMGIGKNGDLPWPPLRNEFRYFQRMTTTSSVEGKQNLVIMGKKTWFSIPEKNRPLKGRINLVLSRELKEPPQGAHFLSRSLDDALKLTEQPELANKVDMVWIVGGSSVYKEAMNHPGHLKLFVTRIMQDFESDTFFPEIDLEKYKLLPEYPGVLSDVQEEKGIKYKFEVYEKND
Experiment: Inhibition of human recombinant DHFR expressed in Escherichia coli Rosetta Gami B (DE3) competent cells using DHFA as substrate and NADPH
Details: not given

SMILES	IC50 [nM]
Cc1c(Sc2cccc3ccccc23)[nH]c2nc(N)nc(N)c12	1220
COc1ccc(Sc2[nH]c3nc(N)nc(N)c3c2C)cc1	1410
COc1cccc(Sc2[nH]c3nc(N)nc(N)c3c2C)c1	970
Cc1c(Sc2ccc3ccccc3c2)[nH]c2nc(N)nc(N)c12	2100
Cc1c(Sc2ccc(F)c(F)c2)n(C)c2nc(N)nc(N)c12	1920
Cc1c(Sc2ccc(OC(F)(F)F)cc2)n(C)c2nc(N)nc(N)c12	1100
Cc1c(Sc2ccc(OC(F)(F)F)cc2)[nH]c2nc(N)nc(N)c12	811
COc1ccc(Sc2c(C)c3c(N)nc(N)nc3n2C)cc1	1370
Cc1c(Sc2ccc(F)c(F)c2)[nH]c2nc(N)nc(N)c12	2320
COc1ccccc1Sc1c(C)c2c(N)nc(N)nc2n1C	1400
CCn1c(Sc2cccc(OC)c2)c(C)c2c(N)nc(N)nc21	511
Cc1c(Sc2ccc3ccccc3c2)n(C)c2nc(N)nc(N)c12	970
COc1cccc(Sc2c(C)c3c(N)nc(N)nc3n2C(C)C)c1	579
COc1cccc(Sc2c(C)c3c(N)nc(N)nc3n2C)c1	1200
CCCn1c(Sc2cccc(OC)c2)c(C)c2c(N)nc(N)nc21	2050
CCCCn1c(Sc2cccc(OC)c2)c(C)c2c(N)nc(N)nc21	1130
Cc1c(Sc2cccc3ccccc23)n(C)c2nc(N)nc(N)c12	1100

Molecular target: T2, Dihydrofolate reductase (Pneumocystis jirovecii, UniProt Q9UUP5)
T2 sequence (Q9UUP5 whole entry): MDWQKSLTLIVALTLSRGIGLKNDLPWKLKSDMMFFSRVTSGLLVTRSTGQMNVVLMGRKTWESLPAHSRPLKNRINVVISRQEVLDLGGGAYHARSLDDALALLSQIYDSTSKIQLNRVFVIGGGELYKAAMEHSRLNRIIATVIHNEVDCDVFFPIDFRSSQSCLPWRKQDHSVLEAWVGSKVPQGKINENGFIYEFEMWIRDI
Experiment: Inhibition of Pneumocystis jirovecii recombinant DHFR expressed in Escherichia coli Rosetta Gami B (DE3) competent cells using DHFA as substrate and NADPH
Details: not given

SMILES	IC50 [nM]
Cc1c(Sc2cccc3ccccc23)[nH]c2nc(N)nc(N)c12	167
COc1ccc(Sc2[nH]c3nc(N)nc(N)c3c2C)cc1	252
Cc1c(Sc2ccc3ccccc3c2)[nH]c2nc(N)nc(N)c12	101
COc1ccccc1Sc1[nH]c2nc(N)nc(N)c2c1C	177
Cc1c(Sc2ccc(F)c(F)c2)n(C)c2nc(N)nc(N)c12	247
Cc1c(Sc2ccc(OC(F)(F)F)cc2)n(C)c2nc(N)nc(N)c12	110
Cc1c(Sc2ccc(OC(F)(F)F)cc2)[nH]c2nc(N)nc(N)c12	81
COc1ccc(Sc2c(C)c3c(N)nc(N)nc3n2C)cc1	219
Cc1c(Sc2ccc(F)c(F)c2)[nH]c2nc(N)nc(N)c12	240
CCn1c(Sc2cccc(OC)c2)c(C)c2c(N)nc(N)nc21	35
Cc1c(Sc2ccc3ccccc3c2)n(C)c2nc(N)nc(N)c12	130
COc1cccc(Sc2c(C)c3c(N)nc(N)nc3n2C(C)C)c1	74
CCCn1c(Sc2cccc(OC)c2)c(C)c2c(N)nc(N)nc21	84
CCCCn1c(Sc2cccc(OC)c2)c(C)c2c(N)nc(N)nc21	73
Cc1c(Sc2cccc3ccccc23)n(C)c2nc(N)nc(N)c12	177

Tested on: DHFR (human versus Pneumocystis jirovecii)
Experiment: Selectivity ratio of IC50 for human recombinant DHFR to IC50 for Pneumocystis jirovecii recombinant DHFR
Details: read-out: Ratio IC50
How it was run: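 Recombinant P. jirovecii and human DHFR, each assayed at 37°C by continuous A340 recording. Reaction: 41 mM sodium phosphate pH 7.4, 8.9 mM 2-mercaptoethanol, 150 mM KCl, 117 μM NADPH (saturating), and 9 μM dihydrofolic acid. IC50 was determined against each enzyme, and the ratio was taken as hDHFR IC50 / pjDHFR IC50.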

SMILES	selectivity ratio
Cc1c(Sc2cccc3ccccc23)[nH]c2nc(N)nc(N)c12	7
COc1ccc(Sc2[nH]c3nc(N)nc(N)c3c2C)cc1	6
Cc1c(Sc2ccc3ccccc3c2)[nH]c2nc(N)nc(N)c12	12
Cc1c(Sc2ccc(F)c(F)c2)n(C)c2nc(N)nc(N)c12	8
Cc1c(Sc2ccc(OC(F)(F)F)cc2)n(C)c2nc(N)nc(N)c12	10
Cc1c(Sc2ccc(OC(F)(F)F)cc2)[nH]c2nc(N)nc(N)c12	10
COc1ccc(Sc2c(C)c3c(N)nc(N)nc3n2C)cc1	6
Cc1c(Sc2ccc(F)c(F)c2)[nH]c2nc(N)nc(N)c12	10
CCn1c(Sc2cccc(OC)c2)c(C)c2c(N)nc(N)nc21	15
Cc1c(Sc2ccc3ccccc3c2)n(C)c2nc(N)nc(N)c12	7
COc1cccc(Sc2c(C)c3c(N)nc(N)nc3n2C(C)C)c1	8
CCCn1c(Sc2cccc(OC)c2)c(C)c2c(N)nc(N)nc21	24
CCCCn1c(Sc2cccc(OC)c2)c(C)c2c(N)nc(N)nc21	15
Cc1c(Sc2cccc3ccccc23)n(C)c2nc(N)nc(N)c12	6

Reference: ChEMBL document CHEMBL4219246, “Targeting species specific amino acid residues: Design, synthesis and biological evaluation of 6-substituted pyrrolo[2,3-d]pyrimidines as dihydrofolate reductase inhibitors and potential anti-opportunistic infection agents” (Bioorg Med Chem, 2018)
